# Results taken from ChEMBL document CHEMBL5058577, “EUbOPEN Chemogenomics Library 2 (Multiplex)” (2022).
# Tested on: U2OS
# Assay: Multiplex assay against U2OS
# Type: toxicity, cell-based
# Conditions: human
# Procedure, shortened: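 Phenotypes for tubulin, mitochondrial mass and membrane permeability are expressed as per cents of healthy-nucleus cells. Cells were stained live at seeding with Hoechst33342, BioTracker Green Microtubule Cytoskeleton Dye, MitoTracker Red and Annexin V Alexa Fluor 680, then imaged after compound addition on a CQ1 microscope at 37°C and 5% CO2. Machine-learning gating in CellPathfinder separated Hoechst high-intensity objects from normal cells, divided normal cells by nuclear state (healthy, pyknosed, fragmented) and divided pyknosed cells into mitotic or apoptotic.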
# [1] = 12 h, 1 µM, compound concentration 1 uM, replicate 1
# [2] = 12 h, 1 µM, compound concentration 1 uM, replicate 2
# [3] = 12 h, 10 µM, compound concentration 10 uM, replicate 1
# [4] = 12 h, 10 µM, compound concentration 10 uM, replicate 2
# [5] = 24 h, 1 µM, compound concentration 1 uM, replicate 1
# [6] = 24 h, 1 µM, compound concentration 1 uM, replicate 2
# [7] = 24 h, 10 µM, compound concentration 10 uM, replicate 1
# [8] = 24 h, 10 µM, compound concentration 10 uM, replicate 2
# [9] = 48 h, 1 µM, compound concentration 1 uM, replicate 1
# [10] = 48 h, 1 µM, compound concentration 1 uM, replicate 2
# [11] = 48 h, 10 µM, compound concentration 10 uM, replicate 1
# [12] = 48 h, 10 µM, compound concentration 10 uM, replicate 2
smiles,measurement,setting,value
COCCCN1CCC(NC(=O)c2cc(Cl)c(N)c3c2OCC3)CC1 [PRUCALOPRIDE],Population Apoptotic (%),[1],84%
same,Population Fragmented Nuclei (%),[1],30%
same,Population Healthy Nuclei (%),[1],63%
same,Population Hoechst High Intensity Objects (%),[1],1%
same,Population Membrane Permeable-Phenotype (%),[1],7%
same,Population Mitochondria Different-Phenotype (%),[1],3%
same,Population Mitotic Cells (%),[1],15%
same,Population Normal (%),[1],98%
same,Population Pyknosed Nuclei (%),[1],6%
same,Population Tubulin-Different-Phenotype (%),[1],4%
same,Total Cell Count,[1],207
same,Population Apoptotic (%),[2],87%
same,Population Fragmented Nuclei (%),[2],21%
same,Population Healthy Nuclei (%),[2],71%
same,Population Hoechst High Intensity Objects (%),[2],0%
same,Population Membrane Permeable-Phenotype (%),[2],12%
same,Population Mitochondria Different-Phenotype (%),[2],7%
same,Population Mitotic Cells (%),[2],12%
same,Population Normal (%),[2],99%
same,Population Pyknosed Nuclei (%),[2],7%
same,Population Tubulin-Different-Phenotype (%),[2],8%
same,Total Cell Count,[2],110
same,Population Apoptotic (%),[3],68%
same,Population Fragmented Nuclei (%),[3],22%
same,Population Healthy Nuclei (%),[3],63%
same,Population Hoechst High Intensity Objects (%),[3],3%
same,Population Membrane Permeable-Phenotype (%),[3],4%
same,Population Mitochondria Different-Phenotype (%),[3],0%
same,Population Mitotic Cells (%),[3],31%
same,Population Normal (%),[3],96%
same,Population Pyknosed Nuclei (%),[3],13%
same,Population Tubulin-Different-Phenotype (%),[3],2%
same,Total Cell Count,[3],238
same,Population Apoptotic (%),[4],47%
same,Population Fragmented Nuclei (%),[4],13%
same,Population Healthy Nuclei (%),[4],73%
same,Population Hoechst High Intensity Objects (%),[4],2%
same,Population Membrane Permeable-Phenotype (%),[4],1%
same,Population Mitochondria Different-Phenotype (%),[4],1%
same,Population Mitotic Cells (%),[4],52%
same,Population Normal (%),[4],97%
same,Population Pyknosed Nuclei (%),[4],12%
same,Population Tubulin-Different-Phenotype (%),[4],1%
same,Total Cell Count,[4],140
same,Population Apoptotic (%),[5],80%
same,Population Fragmented Nuclei (%),[5],26%
same,Population Healthy Nuclei (%),[5],65%
same,Population Hoechst High Intensity Objects (%),[5],2%
same,Population Membrane Permeable-Phenotype (%),[5],5%
same,Population Mitochondria Different-Phenotype (%),[5],3%
same,Population Mitotic Cells (%),[5],20%
same,Population Normal (%),[5],97%
same,Population Pyknosed Nuclei (%),[5],8%
same,Population Tubulin-Different-Phenotype (%),[5],5%
same,Total Cell Count,[5],247
same,Population Fragmented Nuclei (%),[6],23%
same,Population Healthy Nuclei (%),[6],69%
same,Population Hoechst High Intensity Objects (%),[6],1%
same,Population Membrane Permeable-Phenotype (%),[6],8%
same,Population Mitochondria Different-Phenotype (%),[6],4%
same,Population Normal (%),[6],98%
same,Population Pyknosed Nuclei (%),[6],7%
same,Population Tubulin-Different-Phenotype (%),[6],7%
same,Total Cell Count,[6],132
same,Population Apoptotic (%),[7],87%
same,Population Fragmented Nuclei (%),[7],23%
same,Population Healthy Nuclei (%),[7],64%
same,Population Hoechst High Intensity Objects (%),[7],4%
same,Population Membrane Permeable-Phenotype (%),[7],5%
same,Population Mitochondria Different-Phenotype (%),[7],2%
same,Population Mitotic Cells (%),[7],12%
same,Population Normal (%),[7],95%
same,Population Pyknosed Nuclei (%),[7],12%
same,Population Tubulin-Different-Phenotype (%),[7],4%
same,Total Cell Count,[7],280
same,Population Apoptotic (%),[8],77%
same,Population Fragmented Nuclei (%),[8],12%
same,Population Healthy Nuclei (%),[8],76%
same,Population Hoechst High Intensity Objects (%),[8],1%
same,Population Membrane Permeable-Phenotype (%),[8],3%
same,Population Mitotic Cells (%),[8],22%
same,Population Normal (%),[8],98%
same,Population Pyknosed Nuclei (%),[8],11%
same,Population Tubulin-Different-Phenotype (%),[8],3%
same,Total Cell Count,[8],161
same,Population Apoptotic (%),[9],85%
same,Population Fragmented Nuclei (%),[9],20%
same,Population Healthy Nuclei (%),[9],73%
same,Population Hoechst High Intensity Objects (%),[9],3%
same,Population Membrane Permeable-Phenotype (%),[9],3%
same,Population Mitochondria Different-Phenotype (%),[9],1%
same,Population Mitotic Cells (%),[9],14%
same,Population Normal (%),[9],96%
same,Population Pyknosed Nuclei (%),[9],6%
same,Population Tubulin-Different-Phenotype (%),[9],3%
same,Total Cell Count,[9],352
same,Population Apoptotic (%),[10],86%
same,Population Healthy Nuclei (%),[10],67%
same,Population Hoechst High Intensity Objects (%),[10],2%
same,Population Membrane Permeable-Phenotype (%),[10],11%
same,Population Mitochondria Different-Phenotype (%),[10],6%
same,Population Mitotic Cells (%),[10],13%
same,Population Normal (%),[10],97%
same,Population Pyknosed Nuclei (%),[10],11%
same,Population Tubulin-Different-Phenotype (%),[10],9%
same,Total Cell Count,[10],199
same,Population Apoptotic (%),[11],88%
same,Population Fragmented Nuclei (%),[11],17%
same,Population Healthy Nuclei (%),[11],69%
same,Population Hoechst High Intensity Objects (%),[11],1%
same,Population Membrane Permeable-Phenotype (%),[11],5%
same,Population Mitochondria Different-Phenotype (%),[11],2%
same,Population Mitotic Cells (%),[11],11%
same,Population Normal (%),[11],98%
same,Population Pyknosed Nuclei (%),[11],12%
same,Population Tubulin-Different-Phenotype (%),[11],2%
same,Total Cell Count,[11],347
same,Population Apoptotic (%),[12],90%
same,Population Fragmented Nuclei (%),[12],11%
same,Population Healthy Nuclei (%),[12],79%
same,Population Membrane Permeable-Phenotype (%),[12],3%
same,Population Mitochondria Different-Phenotype (%),[12],3%
same,Population Mitotic Cells (%),[12],9%
same,Population Pyknosed Nuclei (%),[12],9%
same,Population Tubulin-Different-Phenotype (%),[12],1%
same,Total Cell Count,[12],245
